# In ChEMBL document CHEMBL1152660, “Structural analogues of diosgenyl saponins: synthesis and anticancer activity” (Bioorg Med Chem, 2009):
# Activity calls are given as the source filed them. The calls are words filed in the database; no cut-off is given here.
# How the values were obtained:
# HeLa (human) = test: Cytotoxicity against human HeLa cells after 72 hrs by MTT assay
# MCF7 (human) = test: Cytotoxicity against human MCF7 cells after 72 hrs by MTT assay; conditions: MCF7, 72 h
# HeLa = test: Cytotoxicity against human HeLa cells at 50 uM after 72 hrs by MTT assay; type: functional, cell-based
# How it was run: (§1)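 The MTT proliferation assay used MCF-7 or HeLa cells at 2000 per well in DMEM with 10% FBS at 37 °C and 5% CO2, with a 3-day exposure to DMSO-dissolved analogues diluted in medium. Compounds were tested up to the top concentration. A490 at that concentration is reported as percent of the absorbance of untreated cells.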
# MCF7 = test: Cytotoxicity against human MCF7 cells at 50 uM after 72 hrs by MTT assay; type: functional
# How it was run: as §1
SMILES,IC50 (HeLa (human)) [µM],IC50 (MCF7 (human)) [µM],Activity (HeLa),Activity (MCF7) [%]
C[C@@H]1CC[C@@]2(OC1)O[C@H]1C[C@H]3[C@@H]4CC=C5C[C@@H](O[C@@H]6O[C@H](CO)[C@@H](O[C@@H]7O[C@@H](C)[C@H](O)[C@@H](O)[C@H]7O)[C@H](O)[C@H]6NC(=O)c6cccc([N+](=O)[O-])c6)CC[C@]5(C)[C@H]4CC[C@]3(C)[C@H]1[C@@H]2C,39.4,22.8,–,–
C[C@@H]1CC[C@@]2(OC1)O[C@H]1C[C@H]3[C@@H]4CC=C5C[C@@H](O[C@@H]6O[C@H](CO)[C@@H](O[C@@H]7O[C@@H](C)[C@H](O)[C@@H](O)[C@H]7O)[C@H](O)[C@H]6NC(=O)c6cc([N+](=O)[O-])cc([N+](=O)[O-])c6)CC[C@]5(C)[C@H]4CC[C@]3(C)[C@H]1[C@@H]2C,–,39.5,inactive,–
C[C@@H]1CC[C@@]2(OC1)O[C@H]1C[C@H]3[C@@H]4CC=C5C[C@@H](O[C@@H]6O[C@H](CO)[C@@H](O)[C@H](O)[C@H]6NC(=O)c6cccc([N+](=O)[O-])c6)CC[C@]5(C)[C@H]4CC[C@]3(C)[C@H]1[C@@H]2C,16.1,13.6,–,–
COc1cccc2c1C(=O)c1c(O)c3c(c(O)c1C2=O)C[C@@](O)(C(=O)CO)C[C@@H]3O[C@H]1C[C@H](N)[C@H](O)[C@H](C)O1 [DOXORUBICIN],1.03,0.73,–,–
C[C@@H]1CC[C@@]2(OC1)O[C@H]1C[C@H]3[C@@H]4CC=C5C[C@@H](O[C@@H]6O[C@H](CO)[C@@H](O)[C@H](O)[C@H]6NC(=O)CCCCC6CCSS6)CC[C@]5(C)[C@H]4CC[C@]3(C)[C@H]1[C@@H]2C (stereo partly drawn) [ALPHA LIPOYL],7.3,6.9,–,–
C[C@@H]1CC[C@@]2(OC1)O[C@H]1C[C@H]3[C@@H]4CC=C5C[C@@H](O[C@@H]6O[C@H](CO)[C@@H](O)[C@H](O)[C@H]6NC(=O)c6cc([N+](=O)[O-])cc([N+](=O)[O-])c6)CC[C@]5(C)[C@H]4CC[C@]3(C)[C@H]1[C@@H]2C,21,18.7,–,–
C[C@@H]1CC[C@@]2(OC1)O[C@H]1C[C@H]3[C@@H]4CC=C5C[C@@H](O[C@@H]6O[C@H](CO)[C@@H](O[C@@H]7O[C@@H](C)[C@H](O)[C@@H](O)[C@H]7O)[C@H](O)[C@H]6NC(=O)CCCCC6CCSS6)CC[C@]5(C)[C@H]4CC[C@]3(C)[C@H]1[C@@H]2C (mixture of isomers),39.9,18.8,–,–
C[C@@H]1CC[C@@]2(OC1)O[C@H]1C[C@H]3[C@@H]4CC=C5C[C@@H](O[C@@H]6O[C@H](CO)[C@@H](O[C@@H]7O[C@@H](C)[C@H](O)[C@@H](O)[C@H]7O)[C@H](O)[C@H]6NC(=O)c6ccccc6)CC[C@]5(C)[C@H]4CC[C@]3(C)[C@H]1[C@@H]2C,–,> 50,inactive,68
C[C@@H]1CC[C@@]2(OC1)O[C@H]1C[C@H]3[C@@H]4CC=C5C[C@@H](O[C@@H]6O[C@H](CO)[C@@H](O)[C@H](O)[C@H]6NC(=O)c6ccccc6)CC[C@]5(C)[C@H]4CC[C@]3(C)[C@H]1[C@@H]2C,18,19.4,–,–
